Laboratory results from ChEMBL document CHEMBL4177761, “Highlights of the Structure-Activity Relationships of Benzimidazole Linked Pyrrolidines Leading to the Discovery of the Hepatitis C Virus NS5A Inhibitor Pibrentasvir (ABT-530)” (J Med Chem, 2018).
Positions count from the first letter of the chain named.

Experiments:
[1] = AUClast in monkey at 2.5 mg/kg, po by LC-MS method; assay type: ADME, organism-based, Macaca mulatta; design: dose 2.5 mg/kg, time 0 - last, route oral; details: rhesus monkey, in vivo
Summary of the method: (§1)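 Single dose in dog or monkey, 1 mg/kg IV or 2.5 mg/kg PO. Plasma drug measured by LC-MS after acetonitrile protein precipitation with an internal standard. Quantified by linear regression of parent/internal-standard peak-area ratio against spiked standards.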

[2] = Half life in mouse at 3 mg/kg, iv by LC-MS method; assay type: ADME, organism-based; details: in vivo
Summary of the method: (§2)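 Single dose, 3 mg/kg, in mouse or rat. IV vehicle: DMSO:Tween 80:PEG-400:D5W 2:5:20:73 (v/v). PO vehicle: Phosol 53 MCT:PEG-400:Poloxamer 124:Cremophor RH40 40:20:20:20 (w/w). Acetonitrile protein precipitation, then LC-MS/MS in negative-ion MRM against an internal standard; LOQ ~20 ng/mL.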

[3] = Drug level in rat at 3 mg/kg, po at 24 hrs by LC-MS method; assay type: ADME, organism-based; details: in vivo, read-out: Drug uptake; summary of the method: as §2
[4] = Cmax in rat at 3 mg/kg, po by LC-MS method; assay type: ADME, organism-based; design: dose 3 mg/kg, route oral; details: in vivo; summary of the method: as §2
[5] = system: T1, Nonstructural protein 5A (Hepatitis C virus), Q5L478 [Y93H]; experiment: Inhibition of NS5A Y93H mutant in HuH7 cell infected HCV genotype 1b Con1 assessed as decrease in viral replication after 4 days by luciferase reporter gene assay relative to wild type protein; details: Hepatitis C virus (isolate Con1)
T1 sequence (whole entry): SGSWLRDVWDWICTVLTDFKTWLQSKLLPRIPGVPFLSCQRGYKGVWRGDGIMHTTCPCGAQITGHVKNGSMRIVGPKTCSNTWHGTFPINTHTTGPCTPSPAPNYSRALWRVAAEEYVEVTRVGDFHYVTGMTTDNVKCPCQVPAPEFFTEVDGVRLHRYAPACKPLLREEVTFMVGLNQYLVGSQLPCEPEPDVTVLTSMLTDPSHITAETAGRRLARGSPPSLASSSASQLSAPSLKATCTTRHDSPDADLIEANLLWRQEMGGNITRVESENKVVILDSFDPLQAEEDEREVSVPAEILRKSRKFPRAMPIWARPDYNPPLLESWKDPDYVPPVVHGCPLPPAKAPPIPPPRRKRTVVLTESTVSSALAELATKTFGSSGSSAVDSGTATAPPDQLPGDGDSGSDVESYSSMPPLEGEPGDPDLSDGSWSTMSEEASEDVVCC
Summary of the method: (§3)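 Stable subgenomic luciferase replicons in Huh-7 cells: genotype 1b-Con1 carrying NS5A Y93H or Y93N, tested alongside the wild-type replicon. Cells are incubated 4 days with compound in DMEM with 5% FBS. Luciferase read-out, EC50 from a 4-parameter logistic fit, expressed as fold change versus wild type.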

[6] = Oral bioavailability in rat at 3 mg/kg by LC-MS method; assay type: ADME, organism-based; details: in vivo; summary of the method: as §2
[7] = Cmax in mouse at 3 mg/kg, po by LC-MS method; assay type: ADME, organism-based; design: dose 3 mg/kg, route oral; details: in vivo; summary of the method: as §2
[8] = Half life in monkey at 1 mg/kg, iv by LC-MS method; assay type: ADME, organism-based, Macaca mulatta; details: rhesus monkey, in vivo; summary of the method: as §1
[9] = Cmax in dog at 2.5 mg/kg, po by LC-MS method; assay type: ADME, organism-based, Canis lupus familiaris; design: dose 2.5 mg/kg, route oral; details: in vivo; summary of the method: as §1
[10] = target: T2, Nonstructural protein 5A (Hepatitis C virus) (UniProt Q5L478); experiment: Inhibition of NS5A Q30E mutant in HuH7 cell infected HCV genotype 1a H77 assessed as decrease in viral replication after 4 days by luciferase reporter gene assay relative to wild type protein; details: Hepatitis C virus (isolate H77)
T2 sequence (whole entry): T1 sequence (whole entry) with H93Y
Summary of the method: as §3, with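 “1a-H77” for “1b-Con1”, “NS5A substitutions M28T, Q30E, Q30R, Y93C,” for “NS5A”, “by” for “from a”, “and” for “expressed as”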

[11] = Oral bioavailability in dog at 2.5 mg/kg by LC-MS method; assay type: ADME, organism-based, Canis lupus familiaris; details: in vivo; summary of the method: as §1
[12] = Half life in rat at 3 mg/kg, po by LC-MS method; assay type: ADME, organism-based; details: in vivo; summary of the method: as §2
[13] = AUClast in mouse at 3 mg/kg, iv by LC-MS method; assay type: ADME, organism-based; design: dose 3 mg/kg, route intravenous, time 0 - last; details: in vivo; summary of the method: as §2
[14] = AUClast in monkey at 1 mg/kg, iv by LC-MS method; assay type: ADME, organism-based, Macaca mulatta; design: dose 1 mg/kg, time 0 - last, route intravenous; details: rhesus monkey, in vivo; summary of the method: as §1
[15] = Oral bioavailability in mouse at 3 mg/kg by LC-MS method; assay type: ADME, organism-based; details: in vivo; summary of the method: as §2
[16] = system: T1, Nonstructural protein 5A (Hepatitis C virus), Q5L478 [Y93H]; experiment: Inhibition of NS5A Y93H mutant in HuH7 cell infected HCV genotype 1a H77 assessed as decrease in viral replication after 4 days by luciferase reporter gene assay relative to wild type protein; details: Hepatitis C virus (isolate H77)
Summary of the method: as §3, with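 “1a-H77” for “1b-Con1”, “NS5A substitutions M28T, Q30E, Q30R, Y93C,” for “NS5A”, “by” for “from a”, “and” for “expressed as”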

[17] = AUClast in dog at 1 mg/kg, iv by LC-MS method; assay type: ADME, organism-based, Canis lupus familiaris; design: dose 1 mg/kg, route intravenous, time 0 - last; details: in vivo; summary of the method: as §1
[18] = Plasma clearance in monkey at 1 mg/kg, iv by LC-MS method; assay type: ADME, organism-based, Macaca mulatta; details: rhesus monkey; summary of the method: as §1
[19] = Half life in dog at 1 mg/kg, iv by LC-MS method; assay type: ADME, organism-based, Canis lupus familiaris; details: in vivo; summary of the method: as §1
[20] = system: T3, Nonstructural protein 5A (Hepatitis C virus), Q5L478 [Y93N]; experiment: Inhibition of NS5A Y93N mutant in HuH7 cell infected HCV genotype 1a H77 assessed as decrease in viral replication after 4 days by luciferase reporter gene assay relative to wild type protein; details: Hepatitis C virus (isolate H77)
T3 sequence (whole entry): T1 sequence (whole entry) with H93N
Summary of the method: as §3, with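 “1a-H77” for “1b-Con1”, “NS5A substitutions M28T, Q30E, Q30R, Y93C,” for “NS5A”, “by” for “from a”, “and” for “expressed as”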

[21] = AUClast in mouse at 3 mg/kg, po by LC-MS method; assay type: ADME, organism-based; design: dose 3 mg/kg, time 0 - last, route oral; details: in vivo; summary of the method: as §2

## COC(=O)N[C@H](C(=O)N1CCC[C@H]1c1nc2cc([C@H]3CC[C@H](c4cc5nc([C@@H]6CCCN6C(=O)[C@@H](NC(=O)OC)[C@@H](C)OC)[nH]c5cc4F)N3c3cc(F)c(N4CCC(c5ccc(F)cc5)CC4)c(F)c3)c(F)cc2[nH]1)[C@@H](C)OC [PIBRENTASVIR]
[1]
  AUC(0-t): 2250 ng·h/mL
[2]
  half-life: 2 h
[3]
  concentration at 24 h: 41 nM
[4]
  Cmax: 250 nM
[5]
  fold change (FC): 0.6
[6]
  bioavailability: 9.9%
[7]
  Cmax: 1140 nM
[8]
  half-life: 8.3 h
[9]
  Cmax: 562 nM
[10]
  fold change (FC): 2.4
[11]
  bioavailability: 29.8%
[12]
  half-life: 7 h
[13]
  AUC(0-t): 252000 ng·h/mL
[14]
  AUC(0-t): 6470 ng·h/mL
[15]
  bioavailability: 7.9%
[16]
  fold change (FC): 6.7
[17]
  AUC(0-t): 10600 ng·h/mL
[18]
  clearance: 2.5 mL/min/kg
[19]
  half-life: 7.1 h
[20]
  fold change (FC): 6.7
[21]
  AUC(0-t): 20000 ng·h/mL
